Experimental data as given in ChEMBL document CHEMBL2375227, “Novel small molecules as apoptosis inducers: synthesis, preliminary structure-activity relationships, and in vitro biological evaluation” (Bioorg Med Chem Lett, 2013).
Blank lines part the entries; values can stand above or below the compound they belong to.

Key:
[1] = Antiproliferative activity against human H460 cells after 48 hrs by MTT assay; format: functional, cell-based; conditions: NCI-H460, 48 h
How it was run: (§1)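 Cells seeded at 3 × 10^3/well and grown 24 h, then exposed to compounds for 48 h. MTT (5 mg/ml stock) added for 2 h at 37 °C, supernatant removed, formazan dissolved in DMSO 15-20 min. Absorbance read at 570 nm. IC50 per cell line, mean of three determinations.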

HeLa = test: Antiproliferative activity against human HeLa cells after 48 hrs by MTT assay; format: functional, cell-based; how it was run: as §1
[2] = Antiproliferative activity against human A875 cells after 48 hrs by MTT assay; format: functional, cell-based; conditions: A875, 48 h; how it was run: as §1
BXPC-3 = test: Antiproliferative activity against human BxPC3 cells after 48 hrs by MTT assay; format: functional, cell-based; conditions: BXPC-3, 48 h; how it was run: as §1
HCT-116 = test: Antiproliferative activity against human HCT116 cells after 48 hrs by MTT assay; format: functional, cell-based; conditions: HCT-116, 48 h; how it was run: as §1
A549 = test: Antiproliferative activity against human A549 cells after 48 hrs by MTT assay; format: functional, cell-based; conditions: A549, 48 h; how it was run: as §1
HepG2 = test: Antiproliferative activity against human HepG2 cells after 48 hrs by MTT assay; format: functional, cell-based; conditions: HepG2, 48 h; how it was run: as §1
Bel-7402 = test: Antiproliferative activity against human Bel7402 cells after 48 hrs by MTT assay; format: functional, cell-based; conditions: Bel-7402, 48 h; how it was run: as §1
SMMC-7721 = test: Antiproliferative activity against human SMMC7721 cells after 48 hrs by MTT assay; format: functional, cell-based; conditions: SMMC-7721, 48 h; how it was run: as §1
HT-29 = test: Antiproliferative activity against human HT-29 cells after 48 hrs by MTT assay; format: functional, cell-based; conditions: HT-29, 48 h; how it was run: as §1
A875 [3] = test: Induction of apoptosis in human A875 cells assessed as appearance of condensed nuclei after 36 hrs by Hoechst 33342 staining-based fluorescence microscopic analysis; format: functional, cell-based
How it was run: (§2)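 A875 cells (1 × 10^5/well) cultured 24 h, then treated for 36 h at 0.38, 0.75 or 1.5 µM. After PBS rinse and fixation in 75% ethanol, morphology checked by inverted bright-field microscope. Nuclei then stained with Hoechst 33342 (2 µg/mL in PBS) and examined by fluorescence microscopy for condensed, fragmented nuclei.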

A875 [4] = test: Induction of apoptosis in human A875 cells assessed as cell shrinkage and rounding up after 36 hrs by Hoechst 33342 staining-based fluorescence microscopic analysis; format: functional; how it was run: as §2
A875 [5] = test: Induction of apoptosis in human A875 cells after 48 hrs by propidium iodide staining-based flow cytometric analysis; format: functional, cell-based
[6] = Cell cycle arrest in human A875 cells assessed as accumulation at S phase at 1.5 uM after 48 hrs by propidium iodide staining-based flow cytometric analysis (reference value: 11.46%); format: functional
[7] = Cell cycle arrest in human A875 cells assessed as accumulation at S phase at 0.75 uM after 48 hrs by propidium iodide staining-based flow cytometric analysis (reference value: 11.46%); format: functional
[8] = Cell cycle arrest in human A875 cells assessed as accumulation at S phase at 0.38 uM after 48 hrs by propidium iodide staining-based flow cytometric analysis (reference value: 11.46%); format: functional
[9] = Cell cycle arrest in human A875 cells assessed as accumulation at G2/M phase at 1.5 uM after 48 hrs by propidium iodide staining-based flow cytometric analysis (reference value: 10.36%); format: functional
[10] = Cell cycle arrest in human A875 cells assessed as accumulation at G2/M phase at 0.75 uM after 48 hrs by propidium iodide staining-based flow cytometric analysis (reference value: 10.36%); format: functional
[11] = Cell cycle arrest in human A875 cells assessed as accumulation at G2/M phase at 0.38 uM after 48 hrs by propidium iodide staining-based flow cytometric analysis (reference value: 10.36%); format: functional
[12] = Cell cycle arrest in human A875 cells assessed as accumulation at G0/G1 phase at 1.5 uM after 48 hrs by propidium iodide staining-based flow cytometric analysis (reference value: 78.18%); format: functional
[13] = Cell cycle arrest in human A875 cells assessed as accumulation at G0/G1 phase at 0.75 uM after 48 hrs by propidium iodide staining-based flow cytometric analysis (reference value: 78.18%); format: functional
[14] = Cell cycle arrest in human A875 cells assessed as accumulation at G0/G1 phase at 0.38 uM after 48 hrs by propidium iodide staining-based flow cytometric analysis (reference value: 78.18%); format: functional
[15] = Induction of apoptosis in human A875 cells at 1.5 uM after 48 hrs by propidium iodide staining-based flow cytometric analysis (reference value: 1.56%); format: functional
[16] = Induction of apoptosis in human A875 cells at 0.75 uM after 48 hrs by propidium iodide staining-based flow cytometric analysis (reference value: 1.56%); format: functional
[17] = Induction of apoptosis in human A875 cells at 0.38 uM after 48 hrs by propidium iodide staining-based flow cytometric analysis (reference value: 1.56%); format: functional
[18] = Induction of apoptosis in human A875 cells at 1.5 uM after 24 hrs by propidium iodide staining-based flow cytometric analysis (reference value: 1.14%); format: functional
[19] = Induction of apoptosis in human A875 cells at 0.75 uM after 24 hrs by propidium iodide staining-based flow cytometric analysis (reference value: 1.14%); format: functional
[20] = Induction of apoptosis in human A875 cells at 0.38 uM after 24 hrs by propidium iodide staining-based flow cytometric analysis (reference value: 1.14%); format: functional

IC50 (HeLa): 7.8 µM
Compound: O=C(CCl)Nc1ccc(SCC(=O)Nc2ccccn2)cc1
IC50 [1]: 11.9 µM
IC50 [2]: 17.2 µM

IC50 (HeLa): > 80 µM
Compound: O=C(CSc1ccc(NC(=O)CCCl)cc1)NCc1ccc(Cl)cc1
IC50 [1]: 60.8 µM
IC50 [2]: 31.4 µM

IC50 (HeLa): 10.9 µM
Compound: Cc1ccc(NC(=O)CSc2nnc(NC(=O)CCl)s2)nc1
IC50 [1]: 15.4 µM
IC50 [2]: 18.3 µM

IC50 (HeLa): > 80 µM
Compound: COc1ccccc1C(=O)Nc1nnc(SCC(=O)Nc2ccc(C)cn2)s1
IC50 [1]: > 80 µM
IC50 [2]: > 80 µM

IC50 (HeLa): > 80 µM
Compound: C=CC(=O)Nc1ccc(SCC(=O)Nc2ccccn2)cc1
IC50 [1]: 76.8 µM
IC50 [2]: 23.4 µM

IC50 (HeLa): > 80 µM
Compound: O=C(CSc1ccc(NC(=O)C(Cl)(Cl)Cl)cc1)Nc1ccc(Cl)cn1
IC50 [1]: > 80 µM
IC50 [2]: > 80 µM

IC50 (HeLa): > 80 µM
Compound: CC(C)(C)C(=O)Nc1ccc(SCC(=O)Nc2cc(Cl)ccn2)cc1
IC50 [1]: 35.3 µM
IC50 [2]: > 80 µM

IC50 (HeLa): > 80 µM
Compound: C=CC(=O)Nc1ccc(SCC(=O)NCc2cccc(Cl)c2)cc1
IC50 [1]: 74.5 µM
IC50 [2]: 21.1 µM

IC50 (HeLa): 70.4 µM
Compound: O=C(CCCl)Nc1ccc(SCC(=O)Nc2ccccn2)cc1
IC50 [1]: 65.4 µM
IC50 [2]: 29.5 µM

IC50 (HeLa): > 80 µM
Compound: COc1ccccc1C(=O)Nc1nnc(SCC(=O)Nc2ccc(Cl)cn2)s1
IC50 [1]: > 80 µM
IC50 [2]: > 80 µM

IC50 (HeLa): > 80 µM
Compound: O=C(CSc1ccc(NC(=O)C(Cl)Cl)cc1)Nc1ccc(Br)cn1
IC50 [1]: 47.8 µM
IC50 [2]: 56.8 µM

IC50 (HeLa): 5.3 µM
Compound: O=C(CSc1nnc(NC(=O)CCCl)s1)Nc1ccc(Br)cn1
IC50 [1]: 0.56 µM
IC50 [2]: 0.43 µM

IC50 (HeLa): 25.8 µM
Compound: O=C(CSc1nnc(NC(=O)c2c(Cl)cccc2Cl)s1)Nc1ccc(Br)cn1
IC50 [1]: 16.8 µM
IC50 [2]: 18.6 µM

IC50 (BXPC-3): 0.28 µM
IC50 (HCT-116): 1.2 µM
IC50 (A549): 6.2 µM
IC50 (HepG2): 5.8 µM
IC50 (Bel-7402): 0.67 µM
IC50 (SMMC-7721): 0.43 µM
IC50 (HT-29): 13.7 µM
IC50 (HeLa): 2.1 µM
Compound: O=C(CCl)Nc1ccc(SCC(=O)Nc2ccc(Br)cn2)cc1
IC50 [1]: 0.53 µM
IC50 [2]: 0.29 µM

IC50 (HeLa): > 80 µM
Compound: COc1ccccc1C(=O)Nc1nnc(SCC(=O)Nc2ccc(Br)cn2)s1
IC50 [1]: > 80 µM
IC50 [2]: > 80 µM

IC50 (HeLa): 15.2 µM
Compound: O=C(CSc1nnc(NC(=O)C(Cl)Cl)s1)Nc1ccc(Br)cn1
IC50 [1]: 5.3 µM
IC50 [2]: 6.5 µM

IC50 (HeLa): 21.7 µM
Compound: O=C(CCCl)Nc1ccc(SCC(=O)Nc2cc(Cl)ccn2)cc1
IC50 [1]: 10.9 µM
IC50 [2]: 12.3 µM

IC50 (HeLa): 2.8 µM
Compound: O=C(CCl)Nc1ccc(SCC(=O)Nc2cc(Cl)ccn2)cc1
IC50 [1]: 5.6 µM
IC50 [2]: 0.85 µM

IC50 (HeLa): > 80 µM
Compound: O=C(CSc1ccc(NC(=O)CCl)cc1)NCc1ccc(Cl)cc1
IC50 [1]: 23.1 µM
IC50 [2]: 8.9 µM

IC50 (HeLa): > 80 µM
Compound: O=C(CCCCl)Nc1ccc(SCC(=O)Nc2ccc(Cl)cn2)cc1
IC50 [1]: > 80 µM
IC50 [2]: > 80 µM

IC50 (HeLa): 70.5 µM
Compound: Cc1ccnc(Cl)c1NC(=O)CSc1nnc(NC(=O)CCl)s1
IC50 [1]: 59.6 µM
IC50 [2]: 34.7 µM

IC50 (HeLa): > 80 µM
Compound: COc1ccccc1C(=O)Nc1nnc(SCC(=O)Nc2c(C)ccnc2Cl)s1
IC50 [1]: > 80 µM
IC50 [2]: > 80 µM

IC50 (BXPC-3): 0.19 µM
IC50 (HCT-116): 0.61 µM
IC50 (A549): 0.59 µM
IC50 (HepG2): 3.6 µM
IC50 (Bel-7402): 0.45 µM
IC50 (SMMC-7721): 0.35 µM
IC50 (HT-29): 8.7 µM
IC50 (HeLa): 2.5 µM
Compound: O=C(CCl)Nc1ccc(SCC(=O)Nc2ccc(Cl)cn2)cc1
Activity (A875 [3]): Dose-dependent effect
Activity (A875 [4]): Dose-dependent effect
Activity (A875 [5]): Dose-dependent effect
Activity [6]: 39.6%
Activity [7]: 31.2%
Activity [8]: 29.1%
Activity [9]: 29.9%
Activity [10]: 21.8%
Activity [11]: 10.8%
Activity [12]: 30.5%
Activity [13]: 48.9%
Activity [14]: 60%
Activity [15]: 61.59%
Activity [16]: 41.59%
Activity [17]: 11.17%
Activity [18]: 42.88%
Activity [19]: 25.45%
Activity [20]: 3.67%
IC50 [1]: 0.42 µM
IC50 [2]: 0.098 µM

IC50 (HeLa): > 80 µM
Compound: O=C(CSc1ccc(NC(=O)CCl)cc1)NCc1cccc(Cl)c1
IC50 [1]: 33.4 µM
IC50 [2]: 7.8 µM

IC50 (HeLa): 3.6 µM
Compound: O=C(CSc1nnc(NC(=O)CCl)s1)Nc1ccc(Cl)cn1
IC50 [1]: 5.7 µM
IC50 [2]: 8.6 µM

IC50 (HeLa): > 80 µM
Compound: O=C(CSc1nnc(NC(=O)CCCCl)s1)Nc1ccc(Cl)cn1
IC50 [1]: 55.2 µM
IC50 [2]: > 80 µM

IC50 (HeLa): 15.6 µM
Compound: O=C(CCCl)Nc1ccc(SCC(=O)Nc2ccc(Br)cn2)cc1
IC50 [1]: 1.6 µM
IC50 [2]: 24.3 µM

IC50 (HeLa): 3.4 µM
Compound: O=C(CSc1nnc(NC(=O)CCl)s1)Nc1ccc(Br)cn1
IC50 [1]: 7.5 µM
IC50 [2]: 13.9 µM

IC50 (HeLa): 25.2 µM
Compound: C=CC(=O)Nc1ccc(SCC(=O)Nc2cc(Cl)ccn2)cc1
IC50 [1]: 19.7 µM
IC50 [2]: 14.7 µM

IC50 (HeLa): > 80 µM
Compound: CC(C)(C)C(=O)Nc1ccc(SCC(=O)Nc2ccc(Cl)cn2)cc1
IC50 [1]: 67.2 µM
IC50 [2]: > 80 µM
